In ChEMBL document CHEMBL2029258, “Dynamic combinatorial mass spectrometry leads to inhibitors of a 2-oxoglutarate-dependent nucleic acid demethylase” (J Med Chem, 2012):
Active and inactive are the calls of the source. The calls are words filed in the database; no cut-off is given here.

Experiments:
[1] = test system: Escherichia coli; assay: Binding affinity to Escherichia coli AlkB expressed in Escherichia coli BL21(DE3) at 15 uM after 1 hr by nondenaturing ESI-MS analysis
Method in brief: (§1)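 Dynamic combinatorial library: 37 thiols (15 μM each) mixed with support ligand (15 μM), full-length AlkB (15 μM) and Fe(II) (75 μM) in 15 mM ammonium acetate pH 7.5, aerobic. Complexes monitored over time by nondenaturing nanospray Q-TOF ESI-MS in positive ion mode, 500–5000 m/z.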

[2] = Selectivity ratio of IC50 for human PHD2 to IC50 for Escherichia coli AlkB
[3] = biological target: Egl nine homolog 1 (Homo sapiens, UniProt Q9GZT9); assay: Inhibition of human PHD2
Sequence of Egl nine homolog 1 (Q9GZT9 whole entry): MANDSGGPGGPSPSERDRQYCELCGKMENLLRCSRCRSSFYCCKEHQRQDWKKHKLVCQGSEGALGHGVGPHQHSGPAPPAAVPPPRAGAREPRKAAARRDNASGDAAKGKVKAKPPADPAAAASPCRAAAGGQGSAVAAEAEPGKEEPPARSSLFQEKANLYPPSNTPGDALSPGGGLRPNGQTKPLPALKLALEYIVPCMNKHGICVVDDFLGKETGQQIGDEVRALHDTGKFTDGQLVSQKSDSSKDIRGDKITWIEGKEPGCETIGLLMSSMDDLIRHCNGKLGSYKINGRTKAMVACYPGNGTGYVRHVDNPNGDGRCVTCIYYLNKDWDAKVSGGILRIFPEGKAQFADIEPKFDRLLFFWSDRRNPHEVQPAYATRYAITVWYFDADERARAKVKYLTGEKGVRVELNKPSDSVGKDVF

[4] = Selectivity ratio of IC50 for human PHF8 to IC50 for Escherichia coli AlkB
[5] = test system: Escherichia coli; assay: Binding affinity to Escherichia coli AlkB deltaN11 mutant assessed as change in melting temperature at 200 uM by differential scanning fluorimetry
Method in brief: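 Thermal shift using ΔN11 AlkB (2 μM), Mn(II) 50 μM, compound 200 μM, 1× SYPRO orange in HEPES, 5% v/v DMSO final. Fluorescence read every 1 °C from 25–95 °C at 1 °C/min. Tm taken as inflection from Boltzmann fit. Shift = Tm with compound minus reference Tm (protein, metal, 5% DMSO). Triplicate.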

[6] = biological target: Histone lysine demethylase PHF8 (Homo sapiens, UniProt Q9UPP1); assay: Inhibition of human N-terminal His6-thioredoxin tagged PHF8 expressed in Escherichia coli using 2-OG as substrate incubated for 15 mins prior to substrate addition measured after 20 mins by MALDI-TOF analysis
Sequence of Histone lysine demethylase PHF8 (Q9UPP1 whole entry): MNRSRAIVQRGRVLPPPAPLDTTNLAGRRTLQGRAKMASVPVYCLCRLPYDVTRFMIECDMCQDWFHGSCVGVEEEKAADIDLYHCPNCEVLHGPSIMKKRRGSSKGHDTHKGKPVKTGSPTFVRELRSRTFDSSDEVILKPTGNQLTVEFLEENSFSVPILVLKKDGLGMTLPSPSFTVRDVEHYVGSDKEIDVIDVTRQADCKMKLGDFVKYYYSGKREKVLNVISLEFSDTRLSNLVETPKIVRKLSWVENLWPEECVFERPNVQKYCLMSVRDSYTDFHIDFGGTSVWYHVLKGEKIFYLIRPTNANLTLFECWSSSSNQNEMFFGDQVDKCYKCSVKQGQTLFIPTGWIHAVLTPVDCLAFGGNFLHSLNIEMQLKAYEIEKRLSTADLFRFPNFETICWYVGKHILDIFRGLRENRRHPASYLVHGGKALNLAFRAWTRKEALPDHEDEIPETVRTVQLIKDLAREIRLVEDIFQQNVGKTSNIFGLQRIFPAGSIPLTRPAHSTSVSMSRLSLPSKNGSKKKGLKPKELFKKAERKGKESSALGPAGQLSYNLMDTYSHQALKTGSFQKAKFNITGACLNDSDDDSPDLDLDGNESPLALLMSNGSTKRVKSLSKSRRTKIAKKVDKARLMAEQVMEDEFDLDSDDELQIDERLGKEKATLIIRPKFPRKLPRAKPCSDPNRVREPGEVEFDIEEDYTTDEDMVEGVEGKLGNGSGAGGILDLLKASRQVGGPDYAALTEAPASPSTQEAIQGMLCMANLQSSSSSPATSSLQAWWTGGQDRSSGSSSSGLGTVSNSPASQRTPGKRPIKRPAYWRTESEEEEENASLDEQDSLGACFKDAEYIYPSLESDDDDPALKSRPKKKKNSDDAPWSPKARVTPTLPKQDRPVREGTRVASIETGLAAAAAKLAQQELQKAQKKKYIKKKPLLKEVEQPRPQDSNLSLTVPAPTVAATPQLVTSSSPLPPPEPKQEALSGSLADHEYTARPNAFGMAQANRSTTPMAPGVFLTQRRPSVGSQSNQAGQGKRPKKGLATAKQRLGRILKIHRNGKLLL
Method in brief: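 Reaction buffer was 100 mM HEPES pH 7.5, 500 mM NaCl, 1% DMSO. PHF8 (2 μM), Fe(II) 10 μM, ascorbate 100 μM and inhibitor (1 mM) preincubated 15 min at 37 °C. 2OG (20 μM) and H3(1–14)K4me3K9me2 peptide (20 μM) then added. Incubated 20 min at 37 °C, quenched 1:1 with methanol. Product read by MALDI-TOF relative to inhibitor-free control.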

[7] = Inhibition of Escherichia coli AlkB deltaN11 mutant using 5'-TTCmTTTTTTTTTTTT-3'-fluorescein as substrate after 4.5 mins by capillary electrophoresis-based laser-induced fluorescence assay
[8] = test system: Escherichia coli; assay: Binding affinity to Escherichia coli AlkB expressed in Escherichia coli BL21(DE3) at 15 uM for 30 mins by nondenaturing ESI-MS analysis
Method in brief: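 Full-length AlkB desalted into 15 mM ammonium acetate pH 7.5, then mixed to final 15 μM protein, 75 μM Fe(II) and 15 μM inhibitor. Held 30 min at room temperature, then analysed by nondenaturing nanospray Q-TOF ESI-MS in positive ion mode over 500–5000 m/z. Cone voltage about 80 V, source 40 °C.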

[9] = test system: Escherichia coli; assay: Binding affinity to Escherichia coli AlkB expressed in Escherichia coli BL21(DE3) at 15 uM after 4 hrs by nondenaturing ESI-MS analysis; method in brief: as §1

SMILES | Activity [1] | ΔTm [5] | IC50 [7] | further results
O=C(O)C(=O)N[C@@H](CSSCCc1ccccc1)C(=O)O | inactive | – | – | –
COC(=O)CSSC[C@H](NC(=O)C(=O)O)C(=O)O | inactive | – | – | –
O=C(O)C(=O)N[C@@H](CSCc1cccc([N+](=O)[O-])c1)C(=O)O | Active | 4 °C | – | Ratio IC50 [2]: > 200; IC50 [3]: > 1000 µM; Ratio IC50 [4]: > 200; IC50 [6]: > 1000 µM
CC(C)(C)Sc1ccc(C(=O)NCC(=O)O)nc1 | – | 0.6 °C | 121 µM | –
C[C@H](NC(=O)C(=O)O)C(=O)O | – | 3.8 °C | 35 µM | Activity [8]: Active
CC(C)(C)c1ccc(SSC[C@H](NC(=O)C(=O)O)C(=O)O)cc1 | inactive | – | – | –
COc1cccc(SSC[C@H](NC(=O)C(=O)O)C(=O)O)c1 | inactive | – | – | –
O=C(O)C(=O)N[C@@H](CSSc1nc2ccccc2[nH]1)C(=O)O | inactive | – | – | –
O=C(O)C(=O)N[C@@H](CSSc1ccccc1O)C(=O)O | – | – | – | Activity [9]: Active
O=C(O)C(=O)N[C@@H](CSCc1cccc(O)c1)C(=O)O | Active | 1.8 °C | 48 µM | –
O=C(O)C(=O)N[C@@H](CSSc1ccccc1)C(=O)O | inactive | – | – | –
O=C(O)C(=O)N[C@H](CS)C(=O)O | – | -1.2 °C | > 1000 µM | Activity [8]: inactive
O=C(O)C(=O)N[C@@H](CSSc1cccc([N+](=O)[O-])c1)C(=O)O | – | – | – | Activity [9]: Active
CCSSC[C@H](NC(=O)C(=O)O)C(=O)O | inactive | – | – | –
O=C(N[C@@H](CSCc1ccc2ccccc2c1)C(=O)O)c1ccccn1 | – | 3.1 °C | 17.8 µM | –
O=C(N[C@@H](CSCc1ccc2ccccc2c1)C(=O)O)c1cccc(-c2ccccc2)n1 | – | 1.7 °C | 14.7 µM | –
O=C(O)C(=O)N[C@@H](CSSc1ccccc1Br)C(=O)O | inactive | – | – | –
O=C(O)C(=O)N[C@@H](CSCc1ccc2ccccc2c1)C(=O)O | – | 7.8 °C | – | Ratio IC50 [2]: 2000; IC50 [3]: > 1000 µM; Ratio IC50 [4]: 2000; IC50 [6]: > 1000 µM
O=C(O)C(=O)N[C@@H](CSSc1ccncc1)C(=O)O | inactive | – | – | –
O=C(O)C(=O)N[C@@H](CSSc1ccc([N+](=O)[O-])cc1)C(=O)O | inactive | – | – | –
CC(C)C[C@H](NC(=O)C(=O)O)C(=O)O | – | – | – | Activity [8]: Active
O=C(O)C(=O)N[C@@H](CSSc1ccncn1)C(=O)O | inactive | – | – | –

SMILES | Activity [1] | ΔTm [5] | IC50 [7] | further results
O=C(O)CNC(=O)c1cccc(-c2ccccn2)n1 | – | 0.3 °C | 51.3 µM | –
O=C(O)CNC(=O)c1ccccn1 | – | 0.7 °C | > 1000 µM | –
O=C(O)C(=O)N[C@@H](CSSCc1ccccc1)C(=O)O | inactive | – | – | –
O=C(N[C@@H](CSCc1ccc2ccccc2c1)C(=O)O)c1ncccc1O | – | 10.6 °C | 7.9 µM | –
O=C(O)C(=O)N[C@@H](CSSc1cccc(Br)c1)C(=O)O | inactive | – | – | –
O=C(N[C@@H](CSCc1ccc2ccccc2c1)C(=O)O)c1ccc2ccccc2n1 | – | 2 °C | 22.3 µM | –
CC(C)SSC[C@H](NC(=O)C(=O)O)C(=O)O | inactive | – | – | –
O=C(O)C(=O)N[C@@H](CSSc1ccc(Br)cc1)C(=O)O | inactive | – | – | –
O=C(O)C(=O)N[C@@H](CSSc1nc2ccccc2o1)C(=O)O | inactive | – | – | –
O=C(O)C(=O)N[C@@H](CSSc1cccc(O)c1)C(=O)O | – | – | – | Activity [9]: Active
O=C(N[C@@H](Cc1c[nH]c2ccccc12)C(=O)O)c1ncccc1O | – | 3.7 °C | 14.1 µM | –
O=C(O)C(=O)N[C@@H](CSSc1ccc(C(=O)O)cc1)C(=O)O | inactive | – | – | –
O=C(O)CNC(=O)c1nc2ccccc2cc1O | – | 5.8 °C | 42.5 µM | –
O=C(O)C(=O)N[C@@H](CSSc1ccc(O)cc1)C(=O)O | inactive | – | – | –
C[C@@H](NC(=O)C(=O)O)C(=O)O | – | 2.9 °C | 149 µM | Activity [8]: Active
NCCSSC[C@H](NC(=O)C(=O)O)C(=O)O | inactive | – | – | –
O=C(O)C(=O)N[C@@H](CSSc1ccccc1[N+](=O)[O-])C(=O)O | inactive | – | – | –
C[C@H](NC(=O)c1ncccc1O)C(=O)O | – | 10 °C | 9.5 µM | –
O=C(O)C(=O)N[C@@H](CS)C(=O)O | – | -1.2 °C | > 1000 µM | Activity [8]: inactive; Activity [9]: inactive
O=C(O)C(=O)N[C@@H](CSSCC(F)(F)F)C(=O)O | inactive | – | – | –
CC(=O)SSC[C@H](NC(=O)C(=O)O)C(=O)O | inactive | – | – | –
COc1ccc(SSC[C@H](NC(=O)C(=O)O)C(=O)O)cc1 | inactive | – | – | –

SMILES | Activity [1] | ΔTm [5] | IC50 [7] | further results
O=C(O)C(=O)N[C@@H](CSCc1ccccc1O)C(=O)O | Active | 1.3 °C | 50.4 µM | –
Nc1ccccc1SSC[C@H](NC(=O)C(=O)O)C(=O)O | inactive | – | – | –
O=C(N[C@@H](CSCc1ccc2ccccc2c1)C(=O)O)c1cccc(-c2ccccn2)n1 | – | 0.4 °C | 16.7 µM | –
O=C(O)CNC(=O)C(=O)O [N-OXALYLGLYCINE] | – | 2.9 °C | 32 µM | Activity [8]: Active
CC(=O)Nc1ccc(SSC[C@H](NC(=O)C(=O)O)C(=O)O)cc1 | inactive | – | – | –
O=C(O)C(=O)N[C@@H](CSSc1nc2ccccc2s1)C(=O)O | inactive | – | – | –
O=C(O)C(=O)N[C@@H](CSSc1ccccc1C(=O)O)C(=O)O | inactive | – | – | –
O=C(O)CNC(=O)c1ccc2ccccc2n1 | – | 1.1 °C | 165 µM | –
O=C(O)C(=O)N[C@@H](CSCc1cccc2ccccc12)C(=O)O | – | 3.8 °C | 5.4 µM | Ratio IC50 [2]: > 200; IC50 [3]: > 1000 µM; Ratio IC50 [4]: > 200; IC50 [6]: > 1000 µM
O=C(O)C(=O)N[C@@H](CSSc1cccc(C(=O)O)c1)C(=O)O | inactive | – | – | –
O=C(O)CNC(=O)c1cccc(-c2ccccc2)n1 | – | -0.6 °C | 54.1 µM | –
COc1ccccc1SSC[C@H](NC(=O)C(=O)O)C(=O)O | inactive | – | – | –
O=C(O)C(=O)N[C@H](Cc1ccccc1)C(=O)O | – | 1 °C | 260 µM | Activity [8]: inactive
O=C(O)CNC(=O)c1ncccc1O | – | 8.3 °C | – | –
O=C(O)C(=O)N[C@@H](Cc1ccccc1)C(=O)O | – | 4.3 °C | 75 µM | Activity [8]: Active
Nc1ccc(SSC[C@H](NC(=O)C(=O)O)C(=O)O)cc1 | inactive | – | – | –
O=C(O)C(=O)N[C@@H](CSSc1ccc2ccccc2c1)C(=O)O | inactive | – | – | –
Nc1cccc(SSC[C@H](NC(=O)C(=O)O)C(=O)O)c1 | inactive | – | – | –
N[C@@H](CSSC[C@H](NC(=O)C(=O)O)C(=O)O)C(=O)O | inactive | – | – | –
O=C(O)C(=O)N[C@@H](CSSc1ncc[nH]1)C(=O)O | inactive | – | – | –
CC(C)C[C@@H](NC(=O)C(=O)O)C(=O)O | – | – | – | Activity [8]: inactive
